Here are results for three compounds from PMC3604185 (Biochemical pharmacology, 2013).

Values joined by “and” are separate entries in the source; they are usually repeats but may differ in a detail not shown here. Equal entries are not always repeated.

One may read the Ki as a dissociation constant, usually derived from enzyme kinetics or from competition with a known ligand.

The target in experiment [1] is T1, mA3AR (Mus musculus, UniProt Q61618).
T1 sequence (Q61618 1-319): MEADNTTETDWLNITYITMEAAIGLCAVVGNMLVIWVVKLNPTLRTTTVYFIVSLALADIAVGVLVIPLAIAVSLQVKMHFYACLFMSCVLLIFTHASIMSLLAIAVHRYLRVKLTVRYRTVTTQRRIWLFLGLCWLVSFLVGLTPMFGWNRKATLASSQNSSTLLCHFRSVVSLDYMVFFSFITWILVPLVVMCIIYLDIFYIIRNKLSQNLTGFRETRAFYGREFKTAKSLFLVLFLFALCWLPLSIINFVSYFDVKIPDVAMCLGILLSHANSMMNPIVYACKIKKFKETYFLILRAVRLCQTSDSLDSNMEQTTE
The experiment can be described thus: FCM binding. In outline: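 HEK293 cells stably expressing mouse A3AR, grown in DMEM with 10% FBS and 0.6 mg/ml G418. Cells were incubated with fluorescent agonist (5–1,000 nM) at 37 °C for varied times. […] Cells were washed in ice-cold PBS and detached with 0.2% EDTA. MFI was read in FL-4 (635 nm laser) and fitted by non-linear least squares.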

For experiment [2], the target named is T2, hA3AR (Homo sapiens, UniProt P0DMS8).
T2 sequence (P0DMS8 1-318): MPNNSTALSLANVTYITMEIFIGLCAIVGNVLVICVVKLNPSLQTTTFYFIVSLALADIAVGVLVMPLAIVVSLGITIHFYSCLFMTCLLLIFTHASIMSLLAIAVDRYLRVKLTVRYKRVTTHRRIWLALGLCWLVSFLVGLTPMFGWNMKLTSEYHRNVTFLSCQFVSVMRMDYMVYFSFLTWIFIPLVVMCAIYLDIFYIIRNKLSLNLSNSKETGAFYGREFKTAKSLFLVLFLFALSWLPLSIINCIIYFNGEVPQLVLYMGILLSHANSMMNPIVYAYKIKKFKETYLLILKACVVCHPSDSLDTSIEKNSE
As to the kind of experiment: FCM of MRS5704 in AR-expressing HEK293 cells. The format is binding.

Experiment [3] deals with T2, hA3AR. The experiment can be described thus: FCM competitive binding in hA3AR-CHO whole cells with MRS5218. The settings on record: read-out: FCM binding at hA3AR, Ki, MRS5218 30 nM tracer, 60 min at 37 °C, 0.4 M sucrose.
Experiment [4] deals with T3, mA1AR (Mus musculus, UniProt Q60612).
T3 sequence (Q60612 1-326): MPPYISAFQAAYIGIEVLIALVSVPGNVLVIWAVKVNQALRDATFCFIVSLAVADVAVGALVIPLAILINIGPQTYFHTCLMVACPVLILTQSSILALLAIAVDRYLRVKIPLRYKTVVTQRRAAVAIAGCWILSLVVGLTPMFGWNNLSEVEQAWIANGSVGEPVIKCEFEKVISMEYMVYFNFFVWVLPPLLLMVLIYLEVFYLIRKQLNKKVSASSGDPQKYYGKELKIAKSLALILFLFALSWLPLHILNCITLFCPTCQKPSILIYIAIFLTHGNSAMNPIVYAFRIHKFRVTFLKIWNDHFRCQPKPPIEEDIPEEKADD
The format is binding. The settings on record: read-out: Ki, A1AR (mouse), n = 3-4. In outline: (§1)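 Membranes from HEK293 cells stably expressing the mouse receptor were used in a competition assay following the human-receptor protocol. Test compound at increasing concentrations was incubated with radioligand and membranes in 50 mM Tris-HCl, pH 7.5, with 10 mM MgCl2, at 25 °C for 60 min. Bound and free were separated by GF/B filtration with ice-cold Tris washes. […] Ki was calculated from IC50 by nonlinear fitting.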

Experiment [5] deals with T4, mA2AAR (Mus musculus, UniProt Q60613). The format is binding. The settings on record: read-out: Ki, A2AAR (mouse), n = 3-4. In outline:
as §1

Experiment [6] deals with T1, mA3AR. The format is binding. The settings on record: read-out: Ki, A3AR (mouse), n = 3-4. In outline:
as §1

A further experiment concerns the target T5, mA2BAR (Mus musculus, UniProt Q60614).
T5 sequence (Q60614 1-332): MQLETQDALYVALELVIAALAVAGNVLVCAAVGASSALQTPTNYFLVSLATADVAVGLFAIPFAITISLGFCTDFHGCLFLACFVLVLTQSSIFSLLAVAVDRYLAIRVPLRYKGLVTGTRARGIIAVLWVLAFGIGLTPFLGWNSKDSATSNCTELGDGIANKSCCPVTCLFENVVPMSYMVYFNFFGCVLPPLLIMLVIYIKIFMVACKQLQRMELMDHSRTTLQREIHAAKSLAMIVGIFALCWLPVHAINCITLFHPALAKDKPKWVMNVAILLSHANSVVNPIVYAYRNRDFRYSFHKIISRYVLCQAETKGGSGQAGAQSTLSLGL
As to the kind of experiment: FCM binding in HEK293 cells expressing mA2BAR. The settings on record: 1 µM, 2 h. In outline: (§2)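 Stable HEK293 lines expressing the mouse receptor were grown in DMEM with 10% FBS, 2 mM L-glutamine, penicillin/streptomycin and 0.6 mg/ml G418, then plated for 24 h at 37 °C, 5% CO2. At about 80% confluency, the fluorescent agonist (range 5–1000 nM) was added in fresh medium at 37 °C. Cells were then washed in ice-cold PBS, detached with 0.2% EDTA, spun twice at 400 × g and resuspended in PBS. MFI was read by flow cytometry (635 nm laser, FL-4, log mode).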

Experiment [7] deals with T3, mA1AR. The experiment can be described thus: FCM binding in HEK293 cells expressing mA1AR. The settings on record: 1 µM, 2 h. A digest of the protocol: as §2
The target in experiment [8] is T4, mA2AAR. As to the kind of experiment: FCM binding in HEK293 cells expressing mA2AAR. The settings on record: 1 µM, 2 h. In outline:
as §2

The target in a further experiment is T6, hA1AR (Homo sapiens, UniProt P30542).
T6 sequence (P30542 1-326): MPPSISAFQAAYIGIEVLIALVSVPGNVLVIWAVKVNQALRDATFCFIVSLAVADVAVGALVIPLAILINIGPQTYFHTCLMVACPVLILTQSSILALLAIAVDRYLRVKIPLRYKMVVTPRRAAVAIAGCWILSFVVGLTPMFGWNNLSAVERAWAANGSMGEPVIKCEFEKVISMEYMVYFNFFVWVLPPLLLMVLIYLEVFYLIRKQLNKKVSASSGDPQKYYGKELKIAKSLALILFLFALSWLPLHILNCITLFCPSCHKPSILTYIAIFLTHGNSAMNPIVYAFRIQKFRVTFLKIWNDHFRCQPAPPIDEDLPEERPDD
The settings on record: inhibition of radioligand binding at 10 µM, ref [19],[21],[22]; cited from earlier work.

Another experiment concerns the target hA2AAR (Homo sapiens, UniProt P29274). The settings on record: read-out: Ki, A2AAR, ref [21],[22]; cited from earlier work.

T4 sequence (Q60613 whole entry): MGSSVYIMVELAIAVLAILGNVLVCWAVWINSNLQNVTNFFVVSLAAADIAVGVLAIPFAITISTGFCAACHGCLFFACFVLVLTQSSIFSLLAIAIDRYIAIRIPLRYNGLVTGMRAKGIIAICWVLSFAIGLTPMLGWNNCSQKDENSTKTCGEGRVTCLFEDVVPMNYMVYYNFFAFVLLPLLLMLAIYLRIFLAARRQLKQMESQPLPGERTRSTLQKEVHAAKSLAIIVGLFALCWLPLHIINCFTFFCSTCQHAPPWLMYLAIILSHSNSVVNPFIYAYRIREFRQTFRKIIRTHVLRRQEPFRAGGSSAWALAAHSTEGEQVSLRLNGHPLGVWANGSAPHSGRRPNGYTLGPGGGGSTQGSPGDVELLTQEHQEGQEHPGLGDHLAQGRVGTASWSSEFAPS
hA2AAR, sequence (P29274 whole entry): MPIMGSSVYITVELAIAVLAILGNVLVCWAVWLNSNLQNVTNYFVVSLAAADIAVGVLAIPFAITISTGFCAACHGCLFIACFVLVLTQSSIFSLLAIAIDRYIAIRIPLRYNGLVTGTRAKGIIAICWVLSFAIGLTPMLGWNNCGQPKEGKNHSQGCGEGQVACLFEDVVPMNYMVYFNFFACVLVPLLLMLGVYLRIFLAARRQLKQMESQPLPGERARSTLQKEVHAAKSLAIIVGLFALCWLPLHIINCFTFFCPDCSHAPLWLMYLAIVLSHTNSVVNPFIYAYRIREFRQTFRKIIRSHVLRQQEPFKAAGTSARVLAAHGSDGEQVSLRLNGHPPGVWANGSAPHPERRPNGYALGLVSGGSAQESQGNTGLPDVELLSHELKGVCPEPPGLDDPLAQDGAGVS

`CNC(=O)[C@@]12C[C@@H]1[C@@H](n1cnc3c(NCc4cccc(Cl)c4)nc(C#Cc4ccc5ccc6cccc7ccc4c5c67)nc31)[C@H](O)[C@@H]2O` [Compound 2, (1S,2R,3S,4R,5S)-4-(6-(3-chlorobenzylamino)-2-(pyren-1-ylethynyl)-9H-purin-9-yl)-2,3-dihydroxy-N-methylbicyclo[3.1.0]hexane-1-carboxamide]: on mA3AR [1] (AR-expressing HEK293 cells), the “specific fluorescent binding by FCM, mA3AR” value is reported as “failed to show specific fluorescent binding”. In addition, the “specific fluorescent binding by FCM, hA3AR” value at hA3AR [2] was “failed to show specific fluorescent binding”.
In the case of `OC[C@H]1O[C@@H](n2cnc3c(NC4CCCC4)ncnc32)[C@H](O)[C@@H]1O` [CPA], at hA3AR [3], the Ki is 88.4 ± 13.6 nM.
On to “(1′S,2′R,3′S,4′S,5′S)-4′-[6-(3-chlorobenzylamino)-2-(N-cyanine(β-aminoethylaminocarbonyl)-1-butynyl)-9-yl]-2′,3′-dihydroxybicyclo[3.1.0]hexane-1′-carboxylic acid N-methylamide [Compound 1]”, for which the Ki at mA1AR [4] was 143 nM; on mA2AAR [5] it was 717 ± 19 nM; on mA3AR [6] it was 261 ± 29 nM; at hA2AAR, 4730 nM. The same compound showed a t1/2 of dissociation on mA3AR [1] (5 nM for 2 h, then NECA (100 µM)) of 39.4 ± 4.2 min. Further, the t1/2 of association on mA3AR [1] (5 nM, listed as MRS5218) is 38 min and 37.8 ± 2.9 min. Besides, the “specific labeling of mA3AR-HEK293 cells” value at mA3AR [1] (50-300 nM, 2 h, nonspecific with 100 µM NECA) was “specifically labeled mA3AR-HEK293 cells versus cells expressing other AR subtypes”. The Kd at mA3AR [1] (read-out: Kd app, saturation, whole cells, 2 h, absence of sucrose) is 7.52 ± 0.49 nM. At mA3AR [1] (saturation, whole cells, 2 h, absence of sucrose), the Bmax is listed as 99,420±18,110 MESF/cell. The “specific binding to mA2BAR-HEK293 cells” value at mA2BAR is listed as “became detectable”. Also, the “specific binding to mA1AR-HEK293 cells” value on mA1AR [7] is recorded as “not observed”. Besides, the “specific binding to mA2AAR-HEK293 cells” value at mA2AAR [8] is given as “not observed”. Further, the “% inhibition, A1AR” value on hA1AR was “h: 36%”.
